Laboratory results: ChEMBL document CHEMBL1156973, “(-)-Carbodine: enantiomeric synthesis and in vitro antiviral activity against various strains of influenza virus including H5N1 (avian influenza) and novel 2009 H1N1 (swine flu)” (Bioorg Med Chem Lett, 2010)

Tests used:
[1] = test system: Influenza A virus; test: Antiviral activity against Influenza A virus California/07/2009 /H1N1 infected MDCK cells assessed as inhibition of virus-induced cytopathic effect after 3 days; assay type: functional, organism-based, A/California/07/2009(H1N1); settings: mdck
[2] = Selectivity ratio of IC50 for MDCK cells to EC50 for Influenza B virus Malaysia/2506/2004 by neutral red dye uptake assay; assay type: ADME, cell-based; settings: dog, mdck
How it was run: (§1)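 Neutral red uptake in MDCK cells: IC50 (50% inhibition of uninfected cells) divided by EC50 (50% inhibition of virus effect), both from replicate serial-dilution assays.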

[3] = test system: Influenza A virus; test: Antiviral activity against Influenza A virus Wisconsin/67/2005/H3N2 infected MDCK cells after 42 to 46 hrs by neutral red dye uptake assay; assay type: functional, organism-based, Influenza A virus (A/Wisconsin/67/2005(H3N2)); settings: mdck
How it was run: (§2)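 Triplicate MDCK wells got serial compound dilutions, then ≤300 CCID50 of virus, with the same inoculum for all replicates. Antiviral effect was read by neutral red dye uptake. EC50 is the concentration giving 50% inhibition of the virus effect, as the mean of triplicates.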

[4] = test system: Influenza A virus; test: Antiviral activity against Influenza A virus Wisconsin/67/2005/H3N2 infected MDCK cells assessed as inhibition of virus-induced cytopathic effect after 3 days; assay type: functional, organism-based, Influenza A virus (A/Wisconsin/67/2005(H3N2)); settings: mdck
How it was run: (§3)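 Triplicate MDCK (ATCC CCL-34) wells got serial dilutions of compound. They were then inoculated with ≤300 CCID50, enough for ~100% CPE in control wells within 3 days, using the same inoculum for all replicates. CPE was scored visually. EC50 is the concentration reducing CPE by 50%, as the mean of triplicates.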

[5] = Selectivity ratio of IC50 for MDCK cells to EC90 for Influenza A virus Duck/MN/1525/81/H5N1 by virus yield reduction assay; assay type: ADME, cell-based; settings: dog, mdck
How it was run: (§4)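 IC50 (50% inhibition of uninfected MDCK cells) divided by EC90 (concentration reducing the infectious virus titer by 90% in the yield reduction assay).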

[6] = Selectivity ratio of IC50 for MDCK cells to EC50 for inhibition of virus-induced cytopathic effect of Influenza A virus California/07/2009 /H1N1; assay type: cell-based; settings: dog, mdck
How it was run: (§5)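 IC50 (50% inhibition of uninfected MDCK cells) divided by EC50 (concentration reducing virus-induced CPE by 50%, scored visually), both from replicate serial-dilution assays.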

[7] = Selectivity ratio of IC50 for MDCK cells to EC50 for inhibition of virus-induced cytopathic effect of Influenza B virus Malaysia/2506/2004; assay type: cell-based; settings: dog, mdck; how it was run: as §5
[8] = Selectivity ratio of IC50 for MDCK cells to EC90 for Influenza A virus California/07/2009 /H1N1 by virus yield reduction assay; assay type: ADME, cell-based; settings: dog, mdck; how it was run: as §4
[9] = test system: H5N1 subtype; test: Antiviral activity against Influenza A virus Gull/PA/4175/83/H5N1 infected MDCK cells assessed as inhibition of virus-induced cytopathic effect after 3 days; assay type: functional, organism-based, Influenza A virus (A/gull/Pennsylvania/4175/83(H5N1)); settings: mdck
[10] = Selectivity ratio of IC50 for MDCK cells to EC50 for Influenza A virus Vietnam/1203/ 2004H/H5N1 by neutral red dye uptake assay; assay type: ADME, cell-based; settings: dog, mdck; how it was run: as §1
[11] = Antiviral activity against Influenza A virus Solomon Islands/03/2006/H1N1 infected MDCK cells assessed as inhibition of virus-induced cytopathic effect after 3 days; assay type: functional, organism-based, Influenza A virus (A/Solomon Islands/3/2006(H1N1)); settings: mdck; how it was run: as §3
[12] = test system: Influenza B virus; test: Antiviral activity against Influenza B virus Malaysia/2506/2004 infected MDCK cells after 3 days by virus yield reduction assay; assay type: functional, B/Malaysia/2506/2004
How it was run: (§6)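 Yield reduction assay: MDCK cells got serial compound dilutions and ≤300 CCID50 virus, in triplicate. Progeny virus was titrated. EC90 is the concentration reducing the infectious titer by 90%, as the mean of triplicates.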

[13] = test system: Influenza A virus (A/Puerto Rico/8/1934(H1N1)); test: Antiviral activity against Influenza A virus Solomon Islands/03/2006/H1N1 infected MDCK cells after 3 days by virus yield reduction assay; assay type: functional, Influenza A virus (A/Solomon Islands/3/2006(H1N1)); how it was run: as §6
[14] = Selectivity ratio of IC50 for MDCK cells to EC90 for Influenza A virus Vietnam/1203/ 2004H/H5N1 by virus yield reduction assay; assay type: ADME, cell-based; settings: dog, mdck; how it was run: as §4
[15] = test system: Influenza B virus; test: Antiviral activity against Influenza B virus Malaysia/2506/2004 infected MDCK cells assessed as inhibition of virus-induced cytopathic effect after 3 days; assay type: functional, organism-based, B/Malaysia/2506/2004; settings: mdck; how it was run: as §3
[16] = test system: H5N1 subtype; test: Antiviral activity against Influenza A virus Duck/MN/1525/81/H5N1 infected MDCK cells after 42 to 46 hrs by neutral red dye uptake assay; assay type: functional, organism-based, Influenza A virus (A/duck/Minnesota/1525/1981(H5N1)); settings: mdck
[17] = Selectivity ratio of IC50 for MDCK cells to EC50 for Influenza A virus Solomon Islands/03/2006/H1N1 by neutral red dye uptake assay; assay type: ADME, cell-based; settings: dog, mdck; how it was run: as §1
[18] = Selectivity ratio of IC50 for MDCK cells to EC50 for Influenza A virus Hong Kong/213/2003/H5N1 by neutral red dye uptake assay; assay type: ADME, cell-based; settings: dog, mdck; how it was run: as §1
[19] = Selectivity ratio of IC50 for MDCK cells to EC50 for inhibition of virus-induced cytopathic effect of Influenza A virus Vietnam/1203/ 2004H/H5N1; assay type: cell-based; settings: dog, mdck; how it was run: as §5
[20] = test system: H5N1 subtype; test: Antiviral activity against Influenza A virus Hong Kong/213/2003/H5N1 infected MDCK cells after 42 to 46 hrs by neutral red dye uptake assay; assay type: functional, organism-based, Influenza A virus (A/Hong Kong/213/2003(H5N1)); settings: mdck
[21] = Selectivity ratio of IC50 for MDCK cells to EC90 for Influenza A virus Wisconsin/67/2005/H3N2 by virus yield reduction assay; assay type: ADME, cell-based; settings: dog, mdck; how it was run: as §4
[22] = test system: Influenza A virus; test: Antiviral activity against Influenza A virus Vietnam/1203/ 2004H/H5N1 infected MDCK cells after 42 to 46 hrs by neutral red dye uptake assay; assay type: functional, organism-based, A/Viet Nam/1203/2004(H5N1); settings: mdck
[23] = test system: H5N1 subtype; test: Antiviral activity against Influenza A virus Duck/MN/1525/81/H5N1 infected MDCK cells after 3 days by virus yield reduction assay; assay type: functional, Influenza A virus (A/duck/Minnesota/1525/1981(H5N1))
[24] = Selectivity ratio of IC50 for MDCK cells to EC50 for inhibition of virus-induced cytopathic effect of Influenza A virus Solomon Islands/03/2006/H1N1; assay type: cell-based; settings: dog, mdck; how it was run: as §5
[25] = test system: Influenza A virus; test: Antiviral activity against Influenza A virus California/07/2009 /H1N1 infected MDCK cells after 42 to 46 hrs by neutral red dye uptake assay; assay type: functional, organism-based, A/California/07/2009(H1N1); settings: mdck
[26] = Selectivity ratio of IC50 for MDCK cells to EC90 for Influenza A virus Hong Kong/213/2003/H5N1 by virus yield reduction assay; assay type: ADME, cell-based; settings: dog, mdck; how it was run: as §4
[27] = test system: H5N1 subtype; test: Antiviral activity against Influenza A virus Gull/PA/4175/83/H5N1 infected MDCK cells after 42 to 46 hrs by neutral red dye uptake assay; assay type: functional, organism-based, Influenza A virus (A/gull/Pennsylvania/4175/83(H5N1)); settings: mdck
[28] = Selectivity ratio of IC50 for MDCK cells to EC50 for Influenza A virus Gull/PA/4175/83/H5N1 by neutral red dye uptake assay; assay type: ADME, cell-based; settings: dog, mdck; how it was run: as §1
[29] = test system: Influenza A virus; test: Antiviral activity against Influenza A virus Vietnam/1203/ 2004H/H5N1 infected MDCK cells assessed as inhibition of virus-induced cytopathic effect after 3 days; assay type: functional, organism-based, A/Viet Nam/1203/2004(H5N1); settings: mdck
[30] = Selectivity ratio of IC50 for MDCK cells to EC90 for Influenza B virus Malaysia/2506/2004 by virus yield reduction assay; assay type: ADME, cell-based; settings: dog, mdck; how it was run: as §4
[31] = Selectivity ratio of IC50 for MDCK cells to EC50 for inhibition of virus-induced cytopathic effect of Influenza A virus Wisconsin/67/2005/H3N2; assay type: cell-based; settings: dog, mdck; how it was run: as §5
[32] = test system: Influenza A virus (A/Puerto Rico/8/1934(H1N1)); test: Antiviral activity against Influenza A virus Solomon Islands/03/2006/H1N1 infected MDCK cells after 42 to 46 hrs by neutral red dye uptake assay; assay type: functional, organism-based, Influenza A virus (A/Solomon Islands/3/2006(H1N1)); settings: mdck; how it was run: as §2
[33] = test system: Influenza A virus; test: Antiviral activity against Influenza A virus California/07/2009 /H1N1 infected MDCK cells after 3 days by virus yield reduction assay; assay type: functional, A/California/07/2009(H1N1)
[34] = Selectivity ratio of IC50 for MDCK cells to EC50 for inhibition of virus-induced cytopathic effect of Influenza A virus Duck/MN/1525/81/H5N1; assay type: cell-based; settings: dog, mdck; how it was run: as §5
[35] = test system: Influenza A virus; test: Antiviral activity against Influenza A virus Vietnam/1203/ 2004H/H5N1 infected MDCK cells after 3 days by virus yield reduction assay; assay type: functional, A/Viet Nam/1203/2004(H5N1)
[36] = Selectivity ratio of IC50 for MDCK cells to EC50 for Influenza A virus California/07/2009 /H1N1 by neutral red dye uptake assay; assay type: ADME, cell-based; settings: dog, mdck; how it was run: as §1
[37] = test system: H5N1 subtype; test: Antiviral activity against Influenza A virus Hong Kong/213/2003/H5N1 infected MDCK cells after 3 days by virus yield reduction assay; assay type: functional, Influenza A virus (A/Hong Kong/213/2003(H5N1))
[38] = Selectivity ratio of IC50 for MDCK cells to EC50 for Influenza A virus Duck/MN/1525/81/H5N1 by neutral red dye uptake assay; assay type: ADME, cell-based; settings: dog, mdck; how it was run: as §1
[39] = Selectivity ratio of IC50 for MDCK cells to EC50 for inhibition of virus-induced cytopathic effect of Influenza A virus Gull/PA/4175/83/H5N1; assay type: cell-based; settings: dog, mdck; how it was run: as §5
[40] = test system: Influenza A virus; test: Antiviral activity against Influenza A virus Wisconsin/67/2005/H3N2 infected MDCK cells after 3 days by virus yield reduction assay; assay type: functional, Influenza A virus (A/Wisconsin/67/2005(H3N2)); how it was run: as §6
[41] = Selectivity ratio of IC50 for MDCK cells to EC50 for Influenza A virus Wisconsin/67/2005/H3N2 by neutral red dye uptake assay; assay type: ADME, cell-based; settings: dog, mdck; how it was run: as §1
[42] = test system: H5N1 subtype; test: Antiviral activity against Influenza A virus Duck/MN/1525/81/H5N1 infected MDCK cells assessed as inhibition of virus-induced cytopathic effect after 3 days; assay type: functional, organism-based, Influenza A virus (A/duck/Minnesota/1525/1981(H5N1)); settings: mdck
[43] = Selectivity ratio of IC50 for MDCK cells to EC90 for Influenza A virus Solomon Islands/03/2006/H1N1 by virus yield reduction assay; assay type: ADME, cell-based; settings: dog, mdck; how it was run: as §4
[44] = test system: Influenza B virus; test: Antiviral activity against Influenza B virus Malaysia/2506/2004 infected MDCK cells after 42 to 46 hrs by neutral red dye uptake assay; assay type: functional, organism-based, B/Malaysia/2506/2004; settings: mdck; how it was run: as §2

Nc1ccn([C@@H]2C[C@H](CO)[C@@H](O)[C@H]2O)c(=O)n1 (racemic)
EC50 [1]: 1.5 µM | Ratio IC50/EC50 [2]: > 318 | EC50 [3]: 4.6 µM | EC50 [4]: 2.8 µM | Ratio [5]: > 24 | Ratio IC50/EC50 [6]: > 276 | Ratio IC50/EC50 [7]: > 518 | Ratio [8]: > 94 | EC50 [9]: 1.1 µM | Ratio IC50/EC50 [10]: > 143 | EC50 [11]: 1.9 µM | EC90 [12]: 3.8 µM | EC90 [13]: 2.3 µM | Ratio [14]: > 34 | EC50 [15]: 0.8 µM | EC50 [16]: 5 µM | Ratio IC50/EC50 [17]: > 207 | Ratio IC50/EC50 [18]: > 230 | Ratio IC50/EC50 [19]: > 414 | EC50 [20]: 1.8 µM | Ratio [21]: > 118 | EC50 [22]: 2.9 µM | EC90 [23]: 17.6 µM | Ratio IC50/EC50 [24]: > 218 | EC50 [25]: 1.9 µM | Ratio [26]: > 207 | EC50 [27]: 1.4 µM | Ratio IC50/EC50 [28]: > 296 | EC50 [29]: 1 µM | Ratio [30]: > 109 | Ratio IC50/EC50 [31]: > 148 | EC50 [32]: 2 µM | EC90 [33]: 4.4 µM | Ratio IC50/EC50 [34]: > 173 | EC90 [35]: 12.1 µM | Ratio IC50/EC50 [36]: > 218 | EC90 [37]: 2 µM | Ratio IC50/EC50 [38]: > 83 | Ratio IC50/EC50 [39]: > 376 | EC90 [40]: 3.5 µM | Ratio IC50/EC50 [41]: > 90 | EC50 [42]: 2.4 µM | Ratio [43]: > 180 | EC50 [44]: 1.3 µM
